Activity calls are given as the source filed them. No cut-off for these calls is given here.
Tests used:
BV-2 [1] = assay: Antiinflammatory activity in mouse BV-2 cells assessed as inhibition of LPS-induced TNFalpha production preincubated for 6 hrs followed by LPS stimulation and measured after 24 hrs by ELISA; assay type: functional, cell-based; conditions: dose 0.02-2 µM, time 30.0 hrs
Method in brief: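 BV-2 cells seeded in 12-well plates and pretreated 6 h with compound at […]. LPS then added for 24 h. TNF-α and IL-6 released into the medium quantified by ELISA. Mean ± SEM, n = 3, three separate experiments.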

[2] = biological target: T1, Nuclear factor erythroid 2-related factor 2 (Mus musculus) (UniProt Q60795); assay: Activation of Nrf2 in mouse BV-2 cells assessed as increase in HO1 expression at 10 uM after 6 hrs by Western blot analysis relative to control; assay type: cell-based; conditions: filed as activator
T1 sequence (whole entry): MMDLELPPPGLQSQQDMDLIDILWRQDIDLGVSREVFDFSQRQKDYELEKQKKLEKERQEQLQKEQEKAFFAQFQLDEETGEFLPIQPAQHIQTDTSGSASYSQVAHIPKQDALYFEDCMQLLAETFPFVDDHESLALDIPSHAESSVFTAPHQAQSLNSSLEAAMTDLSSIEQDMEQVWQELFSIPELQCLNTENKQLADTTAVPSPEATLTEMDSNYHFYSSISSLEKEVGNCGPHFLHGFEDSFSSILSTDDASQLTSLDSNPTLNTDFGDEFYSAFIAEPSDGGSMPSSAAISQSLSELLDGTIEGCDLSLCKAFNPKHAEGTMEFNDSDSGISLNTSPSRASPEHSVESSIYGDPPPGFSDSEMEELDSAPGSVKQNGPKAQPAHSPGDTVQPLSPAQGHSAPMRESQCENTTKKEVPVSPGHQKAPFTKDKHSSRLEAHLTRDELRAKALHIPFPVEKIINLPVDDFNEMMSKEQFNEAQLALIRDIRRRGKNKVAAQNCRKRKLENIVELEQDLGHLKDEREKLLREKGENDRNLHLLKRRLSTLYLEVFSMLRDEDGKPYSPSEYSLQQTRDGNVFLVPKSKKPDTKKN
Method in brief: (§1)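 BV-2 microglia grown in RPMI-1640 with 10% FBS, penicillin-streptomycin and 2 mM L-glutamine at 37 °C, 5% CO2. Cells exposed to a range of concentrations for 6 h, then HO-1, GCLC, GCLM and SOD1 protein measured by Western blot. Band intensity normalized to β-actin and given as fold of vehicle control. Mean ± SEM, n = 3, three separate experiments.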

[3] = biological target: T1, Nuclear factor erythroid 2-related factor 2 (Mus musculus); assay: Activation of Nrf2 in mouse BV-2 cells assessed as increase in Sod1 mRNA expression after 6 hrs by RT-qPCR analysis; assay type: cell-based; conditions: filed as activator, dose 0.03-1 µM
Method in brief: (§2)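 BV-2 cells exposed to a range of concentrations for 6 h. Ho1, Gclc, Gclm and Sod1 mRNA quantified by RT-qPCR and expressed relative to vehicle-treated control. Mean ± SEM, n = 3; Student's t-test.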

CYP2C19 = CYP2C19 (Homo sapiens, UniProt P33261); assay: Inhibition of CYP2C19 (unknown origin) assessed as residual activity; assay type: ADME
Chain of CYP2C19 (P33261 whole entry): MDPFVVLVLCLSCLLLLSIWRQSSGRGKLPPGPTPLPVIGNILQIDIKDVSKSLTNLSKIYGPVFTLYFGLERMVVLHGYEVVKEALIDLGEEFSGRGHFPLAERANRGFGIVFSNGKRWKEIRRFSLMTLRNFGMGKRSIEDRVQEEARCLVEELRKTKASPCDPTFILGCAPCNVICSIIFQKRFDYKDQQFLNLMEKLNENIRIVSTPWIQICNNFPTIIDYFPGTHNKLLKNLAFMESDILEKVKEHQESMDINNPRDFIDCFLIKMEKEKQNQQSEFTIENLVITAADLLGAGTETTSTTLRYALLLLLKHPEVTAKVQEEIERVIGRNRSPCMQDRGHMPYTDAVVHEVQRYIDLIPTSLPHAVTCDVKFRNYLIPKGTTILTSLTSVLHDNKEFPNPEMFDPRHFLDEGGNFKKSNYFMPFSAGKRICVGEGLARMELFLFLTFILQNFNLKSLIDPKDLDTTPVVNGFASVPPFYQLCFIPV

[4] = biological target: Voltage-gated inwardly rectifying potassium channel KCNH2 (Homo sapiens, UniProt Q12809); assay: Inhibition of fluorescence tracer red binding to human ERG measured after 4 hrs by fluorescence polarization assay
Chain of Voltage-gated inwardly rectifying potassium channel KCNH2 (Q12809 whole entry): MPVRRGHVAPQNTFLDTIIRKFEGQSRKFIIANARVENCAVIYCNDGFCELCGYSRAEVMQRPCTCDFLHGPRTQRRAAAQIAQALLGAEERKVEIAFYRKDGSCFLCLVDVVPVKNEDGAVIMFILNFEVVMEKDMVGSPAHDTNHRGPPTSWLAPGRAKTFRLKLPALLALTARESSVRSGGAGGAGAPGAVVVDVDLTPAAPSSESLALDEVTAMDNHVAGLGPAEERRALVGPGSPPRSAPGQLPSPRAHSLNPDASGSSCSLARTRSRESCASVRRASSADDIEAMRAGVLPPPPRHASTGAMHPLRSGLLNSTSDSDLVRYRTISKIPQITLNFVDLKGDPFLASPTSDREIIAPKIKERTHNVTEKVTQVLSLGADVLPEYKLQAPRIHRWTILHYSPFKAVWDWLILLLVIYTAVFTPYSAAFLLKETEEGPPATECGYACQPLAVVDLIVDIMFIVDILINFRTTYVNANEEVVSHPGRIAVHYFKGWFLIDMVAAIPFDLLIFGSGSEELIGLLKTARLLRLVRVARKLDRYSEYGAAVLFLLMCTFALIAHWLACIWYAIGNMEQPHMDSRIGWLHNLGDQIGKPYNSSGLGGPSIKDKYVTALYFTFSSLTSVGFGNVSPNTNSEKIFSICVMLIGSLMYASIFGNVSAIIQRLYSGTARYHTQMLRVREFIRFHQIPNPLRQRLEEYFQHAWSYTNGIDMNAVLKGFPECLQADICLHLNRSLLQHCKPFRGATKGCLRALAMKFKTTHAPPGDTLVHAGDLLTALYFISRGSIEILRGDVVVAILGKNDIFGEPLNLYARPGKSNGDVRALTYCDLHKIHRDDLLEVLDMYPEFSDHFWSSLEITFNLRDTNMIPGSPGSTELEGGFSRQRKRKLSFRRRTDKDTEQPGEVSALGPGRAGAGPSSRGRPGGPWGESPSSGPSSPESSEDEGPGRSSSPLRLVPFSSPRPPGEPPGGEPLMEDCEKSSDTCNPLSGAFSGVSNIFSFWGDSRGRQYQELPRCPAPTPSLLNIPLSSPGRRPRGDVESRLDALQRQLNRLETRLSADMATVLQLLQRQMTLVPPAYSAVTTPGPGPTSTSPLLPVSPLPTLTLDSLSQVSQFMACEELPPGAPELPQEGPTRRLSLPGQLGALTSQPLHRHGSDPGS

[5] = biological target: T1, Nuclear factor erythroid 2-related factor 2 (Mus musculus); assay: Activation of Nrf2 in mouse BV-2 cells assessed as increase in HO1 expression after 6 hrs by Western blot analysis; assay type: cell-based; conditions: filed as activator, dose 0.02-10 µM; method in brief: as §1
[6] = biological target: T1, Nuclear factor erythroid 2-related factor 2 (Mus musculus); assay: Activation of Nrf2 in mouse BV-2 cells assessed as increase in GCLM expression after 6 hrs by Western blot analysis; assay type: cell-based; conditions: filed as activator, dose 0.02-10 µM; method in brief: as §1
[7] = Cytotoxicity against mouse BV-2 cells assessed cell viability at 0.3 uM measured after 6 hrs by Ez-cytox reagent based assay relative to control; conditions: read-out: Activity
Method in brief: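 BV-2 cells (1.0 × 10⁴/well) grown 24 h at 37 °C, 5% CO2, then treated 6 h at […]. Viability expressed as percent of control.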

CYP2D6 = CYP2D6 (Homo sapiens, UniProt P10635); assay: Inhibition of CYP2D6 (unknown origin) assessed as residual activity; assay type: ADME
Chain of CYP2D6 (P10635 whole entry): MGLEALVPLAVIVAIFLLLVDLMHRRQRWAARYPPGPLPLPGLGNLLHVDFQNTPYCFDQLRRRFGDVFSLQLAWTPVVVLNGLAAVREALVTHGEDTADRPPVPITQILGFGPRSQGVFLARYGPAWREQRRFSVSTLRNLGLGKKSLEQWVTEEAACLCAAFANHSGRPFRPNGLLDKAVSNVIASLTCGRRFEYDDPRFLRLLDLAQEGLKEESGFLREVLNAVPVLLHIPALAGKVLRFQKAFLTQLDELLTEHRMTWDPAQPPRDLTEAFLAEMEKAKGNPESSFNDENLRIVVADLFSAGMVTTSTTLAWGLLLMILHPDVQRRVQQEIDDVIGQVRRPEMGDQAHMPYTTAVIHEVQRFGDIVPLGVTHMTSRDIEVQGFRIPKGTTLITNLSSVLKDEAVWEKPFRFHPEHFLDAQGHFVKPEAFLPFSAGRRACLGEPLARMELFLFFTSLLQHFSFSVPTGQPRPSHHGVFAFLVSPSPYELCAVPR

Mus musculus [8] = assay: (§3) Neuroprotective activity in MPTP-induced C57BL/6 mouse model of Parkinson's disease assessed as reduction in tyrosine hydroxylase-positive cell loss at 30 mg/kg, po pretreated for 1 day followed by MPTP challenge and subsequent compound dosing for 2 days measured 6 days post-MPTP challenge by immunohistochemistry analysis relative to control; assay type: functional; design: scale not given: the % may be the effect or the level left; conditions: time 7 day
Method in brief: (§4)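 Male C57BL/6 mice, 10 weeks old, 23–26 g, n = 10 per group. Dosed 30 mg/kg p.o. for 3 consecutive days in 10% N-methyl-2-pyrrolidone/20% Tween-80 in water. On day 2, MPTP-HCl 20 mg/kg i.p. given four times at 2 h intervals. Coat-hanger (scored 1–5, test done twice) and vertical grid tests run 6 days after MPTP. Brains taken next day for anti-TH immunohistochemistry (1:1000, DAB).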

[9] = biological target: T1, Nuclear factor erythroid 2-related factor 2 (Mus musculus); assay: Activation of Nrf2 in mouse BV-2 cells assessed as increase in nuclear Nrf2 levels after 6 hrs by Western blot analysis; assay type: cell-based; conditions: filed as activator, dose 0.02-10 µM
[10] = biological target: T1, Nuclear factor erythroid 2-related factor 2 (Mus musculus); assay: Activation of Nrf2 in mouse BV-2 cells assessed as increase in GCLM expression at 10 uM after 6 hrs by Western blot analysis relative to control; assay type: cell-based; conditions: filed as activator; method in brief: as §1
Mus musculus [11] = assay: as §3, with “TH-immunoreactive fiber density” for “tyrosine hydroxylase-positive cell loss”, “immunohistochemistry” for “immunohistochemistry analysis relative to control”; assay type: functional, organism-based; conditions: time 7.0 day; method in brief: as §4
[12] = biological target: T1, Nuclear factor erythroid 2-related factor 2 (Mus musculus); assay: Activation of Nrf2 in mouse BV-2 cells assessed as increase in SOD1 expression at 10 uM after 6 hrs by Western blot analysis relative to control; assay type: cell-based; conditions: filed as activator; method in brief: as §1
[13] = biological target: T1, Nuclear factor erythroid 2-related factor 2 (Mus musculus); assay: Activation of Nrf2 in mouse BV-2 cells assessed as increase in HO1 mRNA expression at 1 uM after 6 hrs by RT-qPCR analysis relative to control; assay type: cell-based; conditions: filed as activator; method in brief: as §2
BV-2 [14] = assay: Antiinflammatory activity in mouse BV-2 cells assessed as inhibition of LPS-induced nitric oxide production preincubated for 6 hrs followed by LPS stimulation and measured after 24 hrs by griess assay; assay type: functional, cell-based; conditions: dose 0.01-3 µM, time 30.0 hrs
Method in brief: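 Nitrite in medium read by Griess reaction. BV-2 cells pretreated 6 h across a dose range, then given LPS for 24 h. Medium treated with 1% sulfanilamide in 5% phosphoric acid, then 0.1% N-1-naphthylethylenediamine, each 5 min at RT in the dark. A540 read and converted against a nitrite standard curve.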

- fold change (FC) [2]: 17.6
- Activity [3]: Dose-dependent effect
- activity (CYP2C19): 27.8%
- Activity [5]: Dose-dependent effect
- Activity [6]: Dose-dependent effect
- activity (CYP2D6): 88%
- Activity [9]: Dose-dependent effect
- fold change (FC) [10]: 26.1
- fold change (FC) [12]: 6.6
- fold change (FC) [13]: 6
SMILES: O=S(=O)(/C=C/c1ncccc1Cl)c1ccccc1Cl
- inhibition (BV-2 [1]): Dose-dependent effect
- IC50 [4]: 110 µM
- viability at 6 h, 0.3 µM [7]: 100%
- activity (Mus musculus [8]): 65%
- Activity (Mus musculus [11]): Active
- inhibition (BV-2 [14]): Dose-dependent effect
